This note sets out measurements from ChEMBL document CHEMBL2146369, “Oxazolo[3,2-a]pyridine. A new structural scaffold for the reversal of multi-drug resistance in Leishmania” (Bioorg Med Chem Lett, 2012).

Structures are written as SMILES. Activity calls are given as the source filed them. No cut-off for these calls is given here.

One test deals with THP-1. As to the kind of experiment: Cytotoxicity against PMA-stimulated human THP1 cells after 72 hrs by MTT assay. The format is cell-based. As to conditions: THP-1, 72 h. Summed up: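 THP-1 cells grown at 37 °C, 5% CO2 in RPMI-1640 with 10% iFBS, […], penicillin and streptomycin. Differentiated to macrophages with 20 ng/mL PMA for 48 h, then 24 h in fresh medium. MTT viability assay run as for parasites but incubated at 37 °C. IC50 determined.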
On the technique in general: Tetrazolium assays rely on reduction of a dye to a coloured formazan, in cell work by metabolically active cells.

Test [1] has as its system Leishmania tropica. As to the kind of experiment: Antileishmanial activity against promastigotes of multidrug-resistant Leishmania tropica after 72 hrs by MTT assay. The format is functional, organism-based. Summed up: (§1)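 Promastigotes of wild-type L. tropica LRC clone or DNM-selected MDR line (kept in 150 µM DNM or 30 µM MLF), grown at 28 °C in modified RPMI 1640 with 20% heat-inactivated FBS. Exposed to compounds without DNM for 72 h at 28 °C. Viability read by MTT absorbance at 540 nm, expressed relative to untreated parasites.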

Test [2] concerns Leishmania tropica. As to the kind of experiment: Resistance ratio of IC50 for multidrug-resistant Leishmania tropica and IC50 for wild type Leishmania tropica LRC. The format is functional. Summed up: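 DNM-selected MDR and parental wild-type L. tropica promastigotes treated with increasing drug concentrations for 72 h at 28 °C. Viability read by MTT at 540 nm. Ratio of MDR IC50 to parental IC50 calculated.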

For test [3], the system named is Leishmania tropica. As to the kind of experiment: Antileishmanial activity against promastigotes of wild type Leishmania tropica LRC after 72 hrs by MTT assay. The format is functional, organism-based. Summed up:
as §1

The test system of test [4] is Leishmania tropica. As to the kind of experiment: Potentiation of daunomycin-induced antileishmanial activity against promastigotes of multidrug-resistant Leishmania tropica assessed as fold decrease in daunomycin IC50 at 6 uM after 72 hrs by MTT assay. It counts as functional. Summed up: (§2)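 MDR L. tropica promastigotes given increasing DNM or miltefosine concentrations, with or without 6 µM modulator, for 72 h at 28 °C. Viability measured by MTT absorbance at 540 nm. IC50 taken for each condition. Reversal index is drug IC50 without modulator divided by IC50 with it. Three independent experiments.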

For test [5], the system named is Leishmania tropica. As to the kind of experiment: Potentiation of miltefosine-induced antileishmanial activity against promastigotes of multidrug-resistant Leishmania tropica assessed as fold decrease in miltefosine IC50 at 6 uM after 72 hrs by MTT assay. The format is functional. Summed up: as §2
Test [6] concerns Leishmania tropica. Briefly: Potentiation of daunomycin-induced antileishmanial activity against promastigotes of multidrug-resistant Leishmania tropica at 3 to 8 uM after 72 hrs by MTT assay. It counts as functional, organism-based.

By IC50 is commonly meant the concentration that inhibits the measured activity by half.

Molecule `COC(=O)C1=C(C)N2CCO[C@@]2(C)[C@@H](CO)[C@@H]1c1cccc([N+](=O)[O-])c1` (racemic) showed an IC50 in the test on THP-1 of more than 400 µM.
On to `COc1cccc2c1C(=O)c1c(O)c3c(c(O)c1C2=O)C[C@@](O)(C(C)=O)C[C@@H]3O[C@H]1C[C@H](N)[C@H](O)[C@H](C)O1` [DAUNORUBICIN], for which the 50% inhibitory concentration (IC50) in the test on Leishmania tropica [1] is 180 µM; with THP-1 it was 26.9 µM; in the test with Leishmania tropica [3], 2.8 µM. For the same molecule, the “Ratio IC50” value with Leishmania tropica [2] worked out at 64.
For the molecule `CC(=O)O[C@H]1C[C@](C)(O)[C@]23OC(C)(C)[C@H](C[C@H](OC(=O)c4ccco4)[C@]2(C)[C@H]1OC(C)=O)[C@H]3OC(=O)c1ccco1`, the “fold change (FC)” value came to 4.7 in the test with Leishmania tropica [4] and 6 in the test on Leishmania tropica [5].
`COC(=O)C1=C(C)N2CCO[C@@]2(C)[C@@H](C(=O)OC)[C@@H]1c1cccc([N+](=O)[O-])c1` (racemic): the figures for the “fold change (FC)” value in the test with Leishmania tropica [4] and in the test with Leishmania tropica [5] were 3.9 and 3.4, respectively. Also, in the test with Leishmania tropica [6], the result was Active. The molecule also had an IC50 in the test on THP-1 of more than 400 µM.
Consider `COC(=O)C1=C(C)N2C[C@@H](C)O[C@]2(C)[C@H](C(=O)OC(C)(C)C)[C@H]1c1cccc(Cl)c1`, for which the “fold change (FC)” value in the test on Leishmania tropica [5] is on record as 8.7. In the test on THP-1, the IC50 is more than 400 µM.
In the case of `COC(=O)C1=C(C)N2CCO[C@@]2(C)[C@@H](C(=O)OC)[C@@H]1c1ccc[nH]1` (racemic), the figures for the “fold change (FC)” value with Leishmania tropica [4] and with Leishmania tropica [5] were 1.3 and 1.9, respectively. The outcome in the test with Leishmania tropica [6] was Active. Further, the IC50 in the test on THP-1 was more than 400 µM.
With `COC(=O)C1=C(C)N2CCO[C@@]2(C)[C@@H](C(=O)OC)[C@@H]1c1ccco1` (racemic), the IC50 in the test on THP-1 was more than 400 µM.
The molecule `COC(=O)C1=C(C)N2CCO[C@@]2(C)[C@@H](C(=O)OCc2ccccc2)[C@@H]1c1cccc(Cl)c1` (racemic) showed an IC50 in the test on THP-1 of more than 400 µM.
As to `COC(=O)C1=C(C)N2CCS[C@@]2(C)[C@@H](C(=O)OC)[C@@H]1c1cccc(Cl)c1` (racemic), the “fold change (FC)” value with Leishmania tropica [4] stood at 2.2; in the test on Leishmania tropica [5], 3.5. The outcome in the test with Leishmania tropica [6] was Active. The IC50 in the test with THP-1 was more than 400 µM.
For `COC(=O)C1=C(C)N2C(=O)[C@H](C)O[C@@]2(C)[C@@H](C(=O)OC)[C@@H]1c1cccc(Cl)c1` (racemic), in the test with THP-1, the half-maximal inhibitory concentration (IC50) was more than 400 µM.
Regarding `C=CCOC(=O)[C@H]1[C@H](c2cccc(Cl)c2)C(C(=O)OC)=C(C)N2CCO[C@@]12C` (racemic), in the test with Leishmania tropica [4], the “fold change (FC)” value was more than 5.
`COC(=O)C1=C(C)N2CCO[C@@]2(C)[C@@H](C(=O)OCc2ccccc2)[C@@H]1c1cccc([N+](=O)[O-])c1` (racemic): the IC50 in the test with THP-1 was more than 400 µM.
Take `COC(=O)C1=C(C)N2CCCO[C@@]2(C)[C@@H](C(=O)OC)[C@@H]1c1cccc(Cl)c1` (racemic): the “fold change (FC)” value is reported as 3.2 in the test on Leishmania tropica [4] and 1.5 with Leishmania tropica [5]. In the test with Leishmania tropica [6], the result was Active. In the test on THP-1, this molecule returned an IC50 of more than 400 µM.
With `COC(=O)C1=C(C)N2C[C@H](C)O[C@@]2(C)[C@@H](C(=O)OC)[C@@H]1c1cccc(Cl)c1`, in the test on Leishmania tropica [4], the “fold change (FC)” value is reported as more than 6. Moreover, in the test with THP-1, the IC50 is more than 400 µM.
For `CCCCCCCCCCCCCCCCOP(=O)([O-])OCC[N+](C)(C)C` [MILTEFOSINE], the half-maximal inhibitory concentration (IC50) with Leishmania tropica [1] worked out at 240 µM; in the test on THP-1, 7 µM; in the test on Leishmania tropica [3], 10.9 µM. In addition, the “Ratio IC50” value with Leishmania tropica [2] came out at 22.
